Screening results as filed in PubChem.
Sampled rows, rich in hits. Any-hit rate of the full collection: about 2%.
HSP90 refold inh: blocks HSP90-mediated luciferase refolding in reticulocyte lysate; inhibition, % at 5.6 µM; 0.91% of 290,000 active; Rabbit reticulocyte lysate, luciferase refolding luminescence, 3 h;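 active = inhibition above the screen-wide mean plus 3 SD, computed separately per campaign, cut at about 16% in these data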;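 also: 0% = DMSO wells and 100% = 60 µM geldanamycin wells; inhibitors lower the luminescence because luciferase stays unfolded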
PPC-1+TRAIL kill: compounds killing PPC-1 cancer cells with TRAIL present (potentiator screen, no TRAIL-free arm); PPC-1 cells + TRAIL, ATPLite viability luminescence; cell killing (% activity), % at 4 µM or 5 µM; 0.41% of 220,000 active;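 active = cell killing above 50% in the first pass at 4 µM, then a duplicate retest at 5 µM averaging 50% or more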;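 also: plate controls were cells with TRAIL plus DMSO for no effect and medium-only wells lacking cells for full effect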
FLuc inh counter: Photinus pyralis luciferase inhibition counter-screen; ATPLite firefly luciferase biochemical luminescence, 10 min; 1.5% of 200,000 active; AID 1006; inhibition, % at 10 µM;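 active = inhibition above about 50% when tested at 10 µM, limit read from the data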
Target sequence (P08659 whole entry, looked up): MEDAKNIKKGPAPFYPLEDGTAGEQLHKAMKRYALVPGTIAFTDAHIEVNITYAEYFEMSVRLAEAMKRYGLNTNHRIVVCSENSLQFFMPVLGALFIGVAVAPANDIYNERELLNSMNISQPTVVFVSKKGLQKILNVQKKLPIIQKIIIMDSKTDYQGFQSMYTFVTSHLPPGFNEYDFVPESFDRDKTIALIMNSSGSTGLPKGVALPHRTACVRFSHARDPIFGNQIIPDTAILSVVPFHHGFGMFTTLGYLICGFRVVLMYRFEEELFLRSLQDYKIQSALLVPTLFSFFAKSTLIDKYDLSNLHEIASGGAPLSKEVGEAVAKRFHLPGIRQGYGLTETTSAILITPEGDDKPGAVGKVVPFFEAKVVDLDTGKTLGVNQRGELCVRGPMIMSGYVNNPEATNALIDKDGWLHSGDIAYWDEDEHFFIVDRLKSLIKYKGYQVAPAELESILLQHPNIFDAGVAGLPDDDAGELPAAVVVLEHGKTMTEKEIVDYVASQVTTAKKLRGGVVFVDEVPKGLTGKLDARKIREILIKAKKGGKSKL
FLuc act counter: firefly luciferase counter-screen for stimulation assays; P08659; ATPlite luciferase biochemical, luminescence, 10 min; 0 = ATP-free wells, 1 = DMSO control; activation factor at 10 µM; 200,000 tested, under 10 active; AID 1027;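 active = luciferase activation factor, scaled between plate controls, of at least 2 with compound at 10 µM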
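test system = cell-free luciferase reagent | medium = PBS as buffer for the ATP substrate | dosing = test compounds dosed from 2 mM stocks in 100% DMSO | incubation = 10 min at ambient temperature | detection = luminescence measurement of luciferase light output | benchmarks = low control with PBS replacing ATP, high control enzyme plus ATP without compound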
TRAIL sens C8: caspase-8 TRAIL sensitization | NB7+C8 cells + TRAIL, ATPlite viability luminescence | inhibition (viability loss, TRAIL sensitization), % at 10 µM | 1% of 360,000 active | AID 624354;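 active = compounds causing at least 50% loss of cell viability in the single-dose screen, relative to plate controls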
An asterisk follows results filed as active; nt = no result given.

SMILES	HSP90 refold inh	PPC-1+TRAIL kill	FLuc inh counter	FLuc act counter	TRAIL sens C8
N#C/C(=C/c1ccc2c(c1)OCO2)C(=O)Nc1ccc(O)cc1	0	0	60*	0.4	22
O=C(CSC(=S)N1CCSCC1)c1ccccc1	-7	21	68*	0.3	36
CCOc1ccc(CNC(=O)c2cccc(NC(=O)C3=C(C)OCCS3)c2)cc1	2	nt	nt	nt	-14
COC(=O)C[C@@H]1OC[C@H](CO)N1S(=O)(=O)c1ccc(C)cc1	nt	nt	nt	nt	-7
Cc1ccc(C2=Nc3ccccc3N=C(C(Cl)Cl)C2)cc1	15	nt	24	0.8	54*
O=C(NN1C(=O)C2C3c4ccccc4C(c4ccccc43)C2C1=O)C1CC1 (stereo not drawn)	0	-2	-7	1.1	-2
COc1ccc2cc(/C=N/NC(=O)c3ccc(CN(c4cccc(Cl)c4Cl)S(C)(=O)=O)cc3)c(Cl)nc2c1	-2	51*	-4	1	11
COc1ccccc1C(=O)Nc1nnc(-c2ccco2)s1	4	24	51*	0.5	26
O=c1[nH]c2ccccc2nc1Cc1ccccc1	-3	-11	0	1	-7
FC(F)(F)c1cnc(-c2cnc(-c3ccccn3)nc2)c(Cl)c1	8	47	64*	0.4	36
CC1(C(=O)N/N=C/c2c(F)c(F)c(F)c(F)c2F)CC1(Cl)Cl (stereo not drawn)	nt	nt	nt	nt	77*
c1ccc2[nH]c(NCc3ccc4c(c3)OCO4)nc2c1	0	49	82*	0.2	14
Cn1c(Cl)nc2ccccc21	2	6	-5	1.1	-4
COc1ccc(CN(C(=O)c2ccco2)c2ccc(C)c(C)c2)cc1	0	-2	-5	1.1	-18
COc1ccc(/C=N/NC(=O)c2c(Br)cnn2C)c2ccccc12	-1	nt	nt	nt	-11
Clc1ccc(-c2nc(-c3ccncc3)no2)c(Cl)c1	nt	nt	nt	nt	38
COc1ccc(-c2cc(C(=O)N3CCCCCC3)no2)cc1	10	nt	nt	nt	26
O=C(NN=Cc1ccc2c(c1)CCN2)c1cccs1	nt	nt	nt	nt	50*
COc1cccc(/C=N/NC(=O)C(C)n2nc(C)c([N+](=O)[O-])c2C)c1O (stereo not drawn)	-5	4	24	0.8	55*
COc1cccc(-c2cc(C(=O)N3CCCCCC3)no2)c1	15	32	62*	0.4	-8
CCOc1ccc(/C=N/NC(=O)c2cc(-c3ccco3)nc3ccccc23)cc1	5	3	53*	0.5	14
O=C(Nc1ccc(-c2nc3ccccc3o2)cc1)C1CCCO1 (stereo not drawn)	6	-33	78*	0.2	59*
CC(C)(C)C(=O)Nc1ccc(-c2nc3ccccc3c(=O)o2)cc1	-2	41	96*	0	59*
CCOC(=O)c1sc(N(Cc2ccccc2)C(=O)CCl)nc1C	1	nt	nt	nt	87*
Cc1occc1C(=O)Nc1cccc(C(=O)O)c1	13	2	0	1	4
SMILES	HSP90 refold inh	PPC-1+TRAIL kill	FLuc inh counter	FLuc act counter	TRAIL sens C8
Cc1cc(=O)[nH]c(SCC(=O)Nc2ccc3c(c2)CCC3)c1C#N	nt	nt	nt	nt	-6
CCCNC(=O)C1CCN(S(=O)(=O)c2ccc3[nH]c(=O)ccc3c2)CC1	35*	nt	nt	nt	5
O=C(c1ccccc1)c1coc2c1C(=O)c1ccccc1C2=O	7	5	2	1	5
O=C(N/N=C/c1cc(Br)ccc1O)C(c1ccncc1)N1CCOCC1 (stereo not drawn)	-4	19	-6	1.1	53*
COc1ccc(/C(N)=N/OC(=O)CC2CCCCC2)cc1OC	3	nt	nt	nt	73*
CC1=NNC(=O)/C1=C\c1cn(-c2ccccc2)nc1-c1cccs1	-2	35	-9	1.1	39
CC(=O)Nc1ccc(S(=O)(=O)NCCCN2CCN(Cc3ccccc3)CC2)cc1Cl	-4	4	nt	nt	4
Cc1[nH]nc(C(F)(F)F)c1N=NN1CCOCC1	nt	nt	nt	nt	78*
COC(=O)c1ccc2nc(C3CCCCC3)c(Cc3ccccc3)n2c1	nt	nt	nt	nt	10
O=c1cc(-c2ccccc2)nc2cc(-c3ccc(F)cc3)[nH]n12	nt	nt	nt	nt	56*
CCCCCCCCCCCCCCCC[N+](C)(C)CC	nt	nt	nt	nt	92*
Cc1ccc(C(=O)c2cc3ccccc3o2)cc1	-4	19	57*	0.4	30
CCn1ccc(C(=O)Oc2ccc(Cl)cc2)n1	1	-2	54*	0.5	-1
Cc1c(C(=O)N2CCc3ccccc32)oc2ccccc12	2	28	73*	0.3	61*
Cc1nnc(NC(=O)C2CCN(S(=O)(=O)c3ccc(F)c(F)c3)CC2)o1	nt	nt	nt	nt	5
C[C@@H]1CN([C@H](C)CO)C(=O)CCCn2cc(nn2)CO[C@H]1CN(C)C(=O)C1CC1	nt	nt	nt	nt	-5
CCc1nnc(/N=C/c2c(O)n(-c3ccc(Cl)cn3)c(=O)c3ccccc23)s1	-2	-1	66*	0.3	3
Cc1nc2ccccc2c2c1C(=O)N(c1cccc(C(=O)O)c1)C2=O	2	1	-3	1	0
CCC(C)c1ccc(NC(=O)NCc2cccnc2)cc1 (stereo not drawn)	-4	nt	nt	nt	1
Nc1ccc(Nc2nc(-c3ccncc3)cs2)cc1	-4	11	59*	0.4	25
CCOC(=O)[C@]12CCCC=C1N(CCc1ccc(OC)c(OC)c1)C(=O)[C@H](CC(=O)NCc1ccc(C)o1)C2	nt	nt	nt	nt	-6
CCOc1ccc(NC(=O)c2ccco2)cc1	9	48	76*	0.2	55*
Clc1ccccc1-c1nc(-c2ccccc2)n[nH]1	0	9	27	0.7	21
Cn1c(COc2ccccc2O)[n+](C)c2ccccc21	3	nt	nt	nt	-2
Cc1ccc(-n2[nH]c(C)c(/C=N/NC(=O)c3ccc(O)cc3O)c2=O)cc1	-11	nt	nt	nt	73*
SMILES	HSP90 refold inh	PPC-1+TRAIL kill	FLuc inh counter	FLuc act counter	TRAIL sens C8
O=C(/C=C/Nc1ccccc1)c1ccccc1	-1	23	92*	0.1	64*
C#CCOCCOCCOCCNc1nc(N2CCN(C(=O)CCCCCCCCCCNC(=O)[C@H](CCCCN)n3cc(C[C@@H](C)CC)nn3)CC2)nc(N2CCN(C(=O)CCCCCCCCCCNC(=O)[C@H](CCCCN)n3cc(C[C@@H](C)CC)nn3)CC2)n1	nt	nt	nt	nt	95*
Cc1cccc(C(=O)N/N=C/c2ccccn2)c1	2	41	51*	0.5	32
CCOc1ccc(C2C(C#N)=C(N)SC(N)=C2C#N)cc1OC	1	8	-4	1	nt
COC(=O)c1cc2c(n1S(=O)(=O)c1ccc(C)cc1)C(=O)C(=O)c1[nH]cc(C(=O)OCc3ccccc3)c1-2	nt	nt	nt	nt	93*
COc1ccccc1NC(=O)CSc1nnnn1-c1ccc(F)cc1	3	nt	nt	nt	6
